Experiments:
[1] = Cytotoxicity against mouse cloned EN2 cells after 72 hrs by MTT assay; assay type: functional, cell-based; conditions: EN2, 72 h
Method in brief: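 EN2 murine cloned Ehrlich ascites line, grown in suspension in RPMI 1640 with 10% heat-inactivated FBS and used in exponential growth. 500 cells/well, continuous 72 h compound exposure at 37 °C, 5% CO2. Stocks 10 mM in EtOH or DMSO. Read-out: MTT reduction over 3 h 45 min, formazan in DMSO, A550. IC50 is 50% growth inhibition relative to control; mean ± SD, n≥3.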

[2] = Cytotoxicity against mouse cloned EN2 cells after 2 hrs by MTT assay; assay type: functional, cell-based; conditions: EN2, 2 h
Method in brief: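 Murine EN2 Ehrlich ascites cells (RPMI 1640, 10% heat-inactivated FBS, exponential growth, >95% trypan blue exclusion), 500 cells/well, exposed 2 h at 37 °C, 5% CO2. Compound washed out in three spin steps, then 72 h further culture. MTT added for 3 h 45 min, formazan dissolved in DMSO, A550 read. IC50 = 50% growth inhibition vs medium-blank-corrected control; mean ± SD, n≥3.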

Compound | IC50 [1] | IC50 [2]
C=C1C(=O)O[C@@H]2C[C@@H](C)[C@@H]3C=CC(=O)[C@@]3(C)[C@@H](OC(C)=O)[C@H]12 [ANGUSTIBALIN] | 0.22 µM | 1.3 µM
C=C1C(=O)O[C@@H]2C[C@@H](C)[C@@H]3[C@@H](O)C[C@@H](O)[C@@]3(C)[C@@H](OC(=O)/C(C)=C/C)[C@H]12 | 20.7 µM | > 100 µM
C=C1C(=O)O[C@@H]2C[C@@H](C)[C@@H]3[C@@H](O)C[C@@H](OC(=O)/C(C)=C/C)[C@@]3(C)[C@@H](O)[C@H]12 | 10.4 µM | 116 µM
C=C1C(=O)O[C@@H]2C[C@@H](C)[C@@H]3C=CC(=O)[C@@]3(C)[C@@H](OC(=O)/C(C)=C/C)[C@H]12 | 1 µM | 5.3 µM
C=C1C(=O)O[C@H]2C[C@@H](C)[C@@H]3C=CC(=O)[C@@]3(C)[C@H](OC(=O)CC(C)C)[C@H]12 | 0.99 µM | 5.4 µM
C=C1C(=O)O[C@@H]2C[C@@H](C)[C@@H]3C=CC(=O)[C@@]3(C)[C@@H](OC(=O)CC(C)C)[C@H]12 | 0.72 µM | 3.2 µM
C=C1C(=O)O[C@@H]2C[C@@H](C)[C@@H]3[C@@H](OC(C)=O)C[C@@H](O)[C@@]3(C)[C@@H](O)[C@H]12 [CHAMISSONOLIDE] | 7.6 µM | 106 µM
C[C@@H]1C[C@H]2OC(=O)[C@@H](C)[C@H]2[C@H](O)[C@]2(C)C(=O)C=C[C@@H]12 | 6.5 µM | 128 µM
CC(=O)O[C@H]1[C@@H]2[C@H](C)C(=O)O[C@@H]2C[C@@H](C)[C@@H]2C=CC(=O)[C@]21C | 3.5 µM | 43 µM
C=C1C(=O)O[C@@H]2C[C@@H](C)[C@@H]3[C@@H](O)C[C@@H](O)[C@@]3(C)C[C@H]12 | 15.2 µM | 
C=C1C(=O)O[C@@H]2C[C@@H](C)[C@@H]3[C@@H](O)C[C@@H](O)[C@@]3(C)[C@@H](O)[C@H]12 | 13.6 µM | 
C=C1C(=O)O[C@@H]2C[C@@H](C)[C@@H]3C=CC(=O)[C@@]3(C)[C@@H](OC(=O)C(C)C)[C@H]12 [HELENALINISOBUTYRATE] | 0.17 µM | 1.3 µM
C/C=C(\C)C(=O)O[C@H]1[C@@H]2[C@H](C)C(=O)O[C@@H]2C[C@@H](C)[C@@H]2[C@@H](O)CC(=O)[C@]21C | 76 µM | > 100 µM
C=C1C(=O)O[C@H]2C[C@@H](C)[C@@H]3C=CC(=O)[C@@]3(C)[C@@H](OC(C)=O)[C@H]12 [BIGELOVIN] | 0.36 µM | 2 µM
C=C1C(=O)O[C@@H]2C[C@@H](C)[C@@H]3[C@@H](OC(C)=O)C[C@@H](O)[C@@]3(C)C[C@H]12 | 10.6 µM | 102 µM
CC(=O)O[C@H]1C[C@@H](O)[C@]2(C)[C@@H]1[C@H](C)C[C@H]1OC(=O)[C@@H](C)[C@H]1[C@@H]2O | > 100 µM | > 100 µM
C=C1C(=O)O[C@H]2C[C@@H](C)[C@@H]3C=CC(=O)[C@@]3(C)[C@H](O)[C@H]12 [MEXICANIN I] | 0.56 µM | 2.7 µM
C/C=C(\C)C(=O)O[C@H]1[C@@H]2[C@H](C)C(=O)O[C@@H]2C[C@@H](C)[C@@H]2C=CC(=O)[C@]21C | 2.6 µM | 19 µM
C=C1C(=O)O[C@@H]2C[C@@H](C)[C@@H]3C=CC(=O)[C@@]3(C)[C@@H](O)[C@H]12 [HELENALIN] | 0.39 µM | 2.4 µM
C=C1C(=O)O[C@@H]2C[C@@H](C)[C@@H]3[C@@H](O)CC(=O)[C@@]3(C)[C@@H](OC(=O)/C(C)=C/C)[C@H]12 [ARNIFOLIN] | 4 µM | 62 µM
CC(C)CC(=O)O[C@H]1[C@@H]2[C@H](C)C(=O)O[C@@H]2C[C@@H](C)[C@@H]2C=CC(=O)[C@]21C | 1.7 µM | 20 µM
